In brackets after ≈: the same amount, converted by molar mass.
Columns and labels:
Mycobacterium avium [1] = test: Antimycobacterial activity against isoniazid resistance Mycobacterium avium 330/88 after 21 days by micromethod; format: functional; details: 330/88, 504 h
Method in brief: (§1)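 Inocula: M. tuberculosis My 331/88 at 10^-3 dilution, M. avium My 330/88 at 10^-5, M. kansasii My 235/80 and clinical isolate 6509/96 at 10^-4. Compounds added in DMSO at 1000 down to 0.5 (twofold series). Read at 14 and 21 days, plus 7 days for M. kansasii. MIC taken as lowest concentration inhibiting growth.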

[2] = tested on: Mycobacterium tuberculosis; test: Antimycobacterial activity against Mycobacterium tuberculosis 331/88 after 21 days by micromethod; format: functional; details: 331/88, 504 h; method in brief: as §1
Mycobacterium kansasii [3] = test: Antimycobacterial activity against Mycobacterium kansasii 6509/96 clinical isolate after 14 days by micromethod; format: functional; details: 6509/96, 336 h; method in brief: as §1
[4] = biological target: T1, Isocitrate lyase (Mycobacterium tuberculosis) (UniProt P9WKK7); test: Inhibition of Mycobacterium tuberculosis H37Rv isocitrate lyase expressed in Escherichia coli HB101 at 10 umol/L
T1 sequence (whole entry): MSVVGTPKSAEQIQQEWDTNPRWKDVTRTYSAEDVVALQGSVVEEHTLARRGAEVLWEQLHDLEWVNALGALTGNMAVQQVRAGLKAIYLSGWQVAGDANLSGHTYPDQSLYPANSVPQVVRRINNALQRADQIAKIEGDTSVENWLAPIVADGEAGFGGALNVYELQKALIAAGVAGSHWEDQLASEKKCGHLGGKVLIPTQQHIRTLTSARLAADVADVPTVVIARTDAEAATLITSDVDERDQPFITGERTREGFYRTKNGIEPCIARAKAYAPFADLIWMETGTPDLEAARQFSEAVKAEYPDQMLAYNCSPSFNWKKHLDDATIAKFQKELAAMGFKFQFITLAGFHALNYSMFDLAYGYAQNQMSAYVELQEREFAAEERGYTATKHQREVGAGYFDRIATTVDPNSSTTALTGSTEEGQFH
Method in brief: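 Isocitrate lyase assayed per Dixon–Kornberg in 96-well format. Buffer: 50 mmol/L KH2PO4, 4 mmol/L MgCl2, 4 mmol/L phenylhydrazine, 12 mmol/L cysteine, pH 7.0. Glyoxylate phenylhydrazone read at 324 nm. Compounds added in DMSO, with DMSO-alone inhibition subtracted.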

Mycobacterium kansasii [5] = test: Antimycobacterial activity against Mycobacterium kansasii 6509/96 clinical isolate after 7 days by micromethod; format: functional; details: 6509/96, 168 h; method in brief: as §1
[6] = tested on: Mycobacterium tuberculosis; test: Antimycobacterial activity against Mycobacterium tuberculosis 331/88 after 14 days by micromethod; format: functional; details: 331/88, 336 h; method in brief: as §1
Mycobacterium kansasii [7] = test: Antimycobacterial activity against isoniazid resistance Mycobacterium kansasii 225/80 after 7 days by micromethod; format: functional; details: 225/80, 168 h
Mycobacterium kansasii [8] = test: Antimycobacterial activity against isoniazid resistance Mycobacterium kansasii 225/80 after 21 days by micromethod; format: functional; details: 225/80, 504 h
Mycobacterium kansasii [9] = test: Antimycobacterial activity against Mycobacterium kansasii 6509/96 clinical isolate after 21 days by micromethod; format: functional; details: 6509/96, 504 h; method in brief: as §1
Mycobacterium avium [10] = test: Antimycobacterial activity against isoniazid resistance Mycobacterium avium 330/88 after 14 days by micromethod; format: functional; details: 330/88, 336 h; method in brief: as §1
Mycobacterium kansasii [11] = test: Antimycobacterial activity against isoniazid resistance Mycobacterium kansasii 225/80 after 14 days by micromethod; format: functional; details: 225/80, 336 h
HepG2 = test: Cytotoxicity against human HepG2 cells after 24 hrs by CellTiter-96 cell viability assay; format: functional, cell-based; details: HepG2, 24 h
Method in brief: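 Hep G2 human hepatic cells (passage 12), 10,000 per well, grown 24 h at 37 °C, 5% CO2 in MEM with 1% glutamine, 10% FBS and 1% nonessential amino acids. Compounds in DMSO at eight increasing concentrations, quadruplicate, 24 h at 37 °C. Kit reagent added, 1.5 h at 37 °C, absorbance 490 nm. IC50 is the concentration reducing viability to 50% of control.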

[12] = Selectivity index, ratio of IC50 for human HepG2 cells to MIC for Mycobacterium tuberculosis 331/88 after 14 days; format: functional
Method in brief: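 Cytotoxicity in Hep G2 cells (passage 12), 10,000 cells/well, in MEM with 10% FBS, 1% glutamine and 1% nonessential amino acids. Cells preincubated 24 h, 37 °C, 5% CO2. Compounds in DMSO at eight concentrations in quadruplicate, 24 h. MTS-type reagent added for 1.5 h, A490 read, IC50 taken at 50% viability. SI = this IC50 over the 14-day M. tuberculosis MIC.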

| Structure (SMILES) | MIC (Mycobacterium avium [1]) [µM] | MIC [2] [µM] | MIC (Mycobacterium kansasii [3]) [µM] | inhibition [4] [%] | MIC (Mycobacterium kansasii [5]) [µM] | MIC [6] [µM] | MIC (Mycobacterium kansasii [7]) [µM] | MIC (Mycobacterium kansasii [8]) [µM] | MIC (Mycobacterium kansasii [9]) [µM] | MIC (Mycobacterium avium [10]) [µM] | MIC (Mycobacterium kansasii [11]) [µM] | IC50 (HepG2) [µM] | Selectivity Index [12] |
| --- | --- | --- | --- | --- | --- | --- | --- | --- | --- | --- | --- | --- | --- |
| COc1ccc(Cl)cc1-c1nc2ccc(Br)cc2o1 | 125 (≈ 42.3 µg/mL) | 125 (≈ 42.3 µg/mL) | 125 (≈ 42.3 µg/mL) | 0 | 125 (≈ 42.3 µg/mL) | 125 (≈ 42.3 µg/mL) | 125 (≈ 42.3 µg/mL) | 125 (≈ 42.3 µg/mL) | 125 (≈ 42.3 µg/mL) | 125 (≈ 42.3 µg/mL) | 125 (≈ 42.3 µg/mL) | – | – |
| O=C(O)CC[N+](=O)[O-] | – | – | – | 25 | – | – | – | – | – | – | – | – | – |
| COc1ccc(Cl)cc1C(=S)Nc1ccc(C(F)(F)F)cc1O | 62.5 (≈ 22.6 µg/mL) | 62.5 (≈ 22.6 µg/mL) | 62.5 (≈ 22.6 µg/mL) | 21 | 32 (≈ 11.6 µg/mL) | 62.5 (≈ 22.6 µg/mL) | – | 62.5 (≈ 22.6 µg/mL) | 62.5 (≈ 22.6 µg/mL) | 32 (≈ 11.6 µg/mL) | 62.5 (≈ 22.6 µg/mL) | 3.69 | 0.06 |
| COc1ccc(Cl)cc1-c1nc2ccc(C(F)(F)F)cc2o1 | 250 (≈ 81.9 µg/mL) | 62.5 (≈ 20.5 µg/mL) | 62.5 (≈ 20.5 µg/mL) | 0 | 62.5 (≈ 20.5 µg/mL) | 62.5 (≈ 20.5 µg/mL) | 250 (≈ 81.9 µg/mL) | 250 (≈ 81.9 µg/mL) | 62.5 (≈ 20.5 µg/mL) | 250 (≈ 81.9 µg/mL) | 250 (≈ 81.9 µg/mL) | – | – |
| COc1cc(Cl)ccc1-c1nc2ccc(Br)cc2o1 | 125 (≈ 42.3 µg/mL) | 125 (≈ 42.3 µg/mL) | 125 (≈ 42.3 µg/mL) | 0 | 125 (≈ 42.3 µg/mL) | 125 (≈ 42.3 µg/mL) | 125 (≈ 42.3 µg/mL) | 125 (≈ 42.3 µg/mL) | 125 (≈ 42.3 µg/mL) | 125 (≈ 42.3 µg/mL) | 125 (≈ 42.3 µg/mL) | – | – |
| COc1cc(Cl)ccc1C(=O)Nc1ccc(C(F)(F)F)cc1O | 62.5 (≈ 21.6 µg/mL) | 250 (≈ 86.4 µg/mL) | 250 (≈ 86.4 µg/mL) | 7 | 250 (≈ 86.4 µg/mL) | 250 (≈ 86.4 µg/mL) | – | 250 (≈ 86.4 µg/mL) | 250 (≈ 86.4 µg/mL) | 62.5 (≈ 21.6 µg/mL) | 250 (≈ 86.4 µg/mL) | 3.9 | 0.02 |
| COc1cc(Cl)ccc1C(=O)Nc1ccc(C(F)(F)F)cc1OC(=O)c1ccc(Cl)cc1OC | 62.5 (≈ 32.1 µg/mL) | 250 (≈ 129 µg/mL) | 250 (≈ 129 µg/mL) | 8 | 250 (≈ 129 µg/mL) | 250 (≈ 129 µg/mL) | – | 250 (≈ 129 µg/mL) | 250 (≈ 129 µg/mL) | 62.5 (≈ 32.1 µg/mL) | 250 (≈ 129 µg/mL) | – | – |
| NNC(=O)c1ccncc1 [ISONIAZID] | > 250 | 0.5 (≈ 0.0686 µg/mL) | 4 (≈ 0.549 µg/mL) | – | 4 (≈ 0.549 µg/mL) | 0.5 (≈ 0.0686 µg/mL) | > 250 | > 250 | 4 (≈ 0.549 µg/mL) | > 250 | > 250 | – | – |
| COc1ccc(Cl)cc1C(=O)Nc1ccc(C(F)(F)F)cc1O | 62.5 (≈ 21.6 µg/mL) | 500 (≈ 173 µg/mL) | 250 (≈ 86.4 µg/mL) | 2 | 250 (≈ 86.4 µg/mL) | 500 (≈ 173 µg/mL) | – | 250 (≈ 86.4 µg/mL) | 250 (≈ 86.4 µg/mL) | 62.5 (≈ 21.6 µg/mL) | 250 (≈ 86.4 µg/mL) | 4.91 | 0.01 |
| COc1cc(Cl)ccc1-c1nc2cc(Br)ccc2o1 | 250 (≈ 84.6 µg/mL) | 250 (≈ 84.6 µg/mL) | 250 (≈ 84.6 µg/mL) | 0 | 250 (≈ 84.6 µg/mL) | 250 (≈ 84.6 µg/mL) | 250 (≈ 84.6 µg/mL) | 250 (≈ 84.6 µg/mL) | 250 (≈ 84.6 µg/mL) | 250 (≈ 84.6 µg/mL) | 250 (≈ 84.6 µg/mL) | – | – |
| COc1cc(Cl)ccc1-c1nc2ccc(C(F)(F)F)cc2o1 | 125 (≈ 41 µg/mL) | 250 (≈ 81.9 µg/mL) | 250 (≈ 81.9 µg/mL) | 0 | 250 (≈ 81.9 µg/mL) | 250 (≈ 81.9 µg/mL) | – | 250 (≈ 81.9 µg/mL) | 250 (≈ 81.9 µg/mL) | 125 (≈ 41 µg/mL) | 250 (≈ 81.9 µg/mL) | – | – |
| COc1ccc(Cl)cc1C(=O)Nc1ccc(C(F)(F)F)cc1OC(=O)c1cc(Cl)ccc1OC | 62.5 (≈ 32.1 µg/mL) | 250 (≈ 129 µg/mL) | 8 (≈ 4.11 µg/mL) | 9 | 8 (≈ 4.11 µg/mL) | 250 (≈ 129 µg/mL) | – | 16 (≈ 8.23 µg/mL) | 8 (≈ 4.11 µg/mL) | 62.5 (≈ 32.1 µg/mL) | 8 (≈ 4.11 µg/mL) | – | – |
